Measured values gathered from unrelated publications.
Lines come from different studies, so protocols differ.
NR3C1: Glucocorticoid receptor (NR3C1, Homo sapiens, UniProt P04150)
PIK3C3: Phosphatidylinositol 3-kinase catalytic subunit type 3 (PIK3C3, Homo sapiens, UniProt Q8NEB9)
TYR: Tyrosinase (TYR, Homo sapiens, UniProt P14679)
Abl2: Abl2 (Mus musculus, UniProt Q4JIM5)
Si: Sucrase-isomaltase, intestinal (Si, Rattus norvegicus, UniProt P23739)

Oc1cccc(Nc2nc(-c3ccc(F)cc3F)cs2)c1
inhibition (NR3C1; cell-free assay; 10 µM): 21.6%

CC(C)CCn1c(SCC(=O)Nc2ccccc2C(F)(F)F)nc2nccnc2c1=O
inhibition (PIK3C3; enzyme activity, inhibitor; 10 µM): < 20%

Cc1ccc(C(C)C)cc1NC(=O)COC(=O)/C=C/c1ccccc1
inhibition (TYR; enzyme activity, inhibitor; 50 µg/mL): 82.3%

CN(C)C1CCN(CC#Cc2nn(C3CCCC3)c3nc(NCc4ccccc4)ncc23)C1 (centres unmarked)
inhibition (Leucine-rich repeat serine/threonine-protein kinase 2 (LRRK2, Homo sapiens, UniProt Q5S007); enzyme activity, inhibitor, FRET; 1 µM): 0%

Cc1ccc(C(C)C)cc1NC(=O)COC(=O)/C=C/c1ccc(O)cc1
inhibition (TYR; enzyme activity, inhibitor; 50 µg/mL): 55.8%

Cn1cnc(Br)c1C1=CN(c2ncnc3[nH]cnc23)CCS1
inhibition (cAMP-dependent protein kinase catalytic subunit beta (PRKACB, Homo sapiens, UniProt P22694); enzyme activity, inhibitor, radiometric; 2 µM): 91.3%

CC(CN(C)C)C(Oc1cccc2ccccc12)c1cccs1 (centres unmarked)
inhibition (Norepinephrine transporter (Slc6a2, Rattus norvegicus, UniProt Q9WTR4); ligand displacement, radioligand; 10 µM, cell membranes): < 70%

Cc1ccc(C(C)C)cc1NC(=O)COC(=O)c1cccc(O)c1
inhibition (TYR; enzyme activity, inhibitor; 50 µg/mL): 61.2%

O=C(c1ccc(Cl)cc1)N(Cc1ccccc1)C1CCCCC1
inhibition (5-hydroxytryptamine receptor 1A (HTR1A, Homo sapiens, UniProt P08908); ligand displacement, radioligand; 10 µM): -12.4%

CNC(=O)c1cc(Oc2ccc(NC(=O)Nc3ccc(Cl)c(C(F)(F)F)c3)cc2)ccn1
inhibition (Abl2; enzyme activity, inhibitor; 10 µM): 61%

COc1cc(NC(C)=O)c(Cl)cc1C(=O)Nc1nccs1
inhibition (NR3C1; cell-free assay; 10 µM): 11%

CCN(CC)c1ccc(C2Nc3ccc(C(=O)c4ccccc4)cc3NC3=C2C(=O)CC(C)(C)C3)cc1 (centres unmarked)
inhibition (Prostaglandin E2 receptor EP3 subtype (PTGER3, Homo sapiens, UniProt P43115); ligand displacement, radioligand; 10 µM): 12%

O=C1OC[C@H]2OC(=O)c3cc(O)c(O)c(O)c3-c3c(O)c(O)c(O)c4c3C(=O)O[C@H]([C@H]3OC(=O)c5c-4c(O)c(O)c(O)c5[C@H]3O)[C@@H]2OC(=O)c2cc(O)c(O)c(O)c2-c2c1cc(O)c(O)c2O
inhibition (Si; enzyme activity, inhibitor; 25 µg/mL): 25.7%

CN1CC(Oc2cnc(C#N)cc2-c2ccn3nc(NC(=O)C4CC4)cc3c2)C1
inhibition (Eukaryotic translation initiation factor 2-alpha kinase 1 (EIF2AK1, Homo sapiens, UniProt Q9BQI3); enzyme activity, inhibitor; 1 µM): -8%

Cc1ccc(C(C)C)cc1NC(=O)COC(=O)c1cc(O)cc(O)c1
inhibition (TYR; enzyme activity, inhibitor; 50 µg/mL): 54.6%

CCN(CC)c1ccc(C2=NNC(=O)CC2C)cc1[N+](=O)[O-] (centres unmarked)
inhibition (cGMP-inhibited 3',5'-cyclic phosphodiesterase 3A (PDE3A, Homo sapiens, UniProt Q14432); enzyme activity, inhibitor; 0.1 µM): 95%

O=C(Nc1ccc(S(=O)(=O)N2CCC(Cl)CC2)cc1)c1ccc([N+](=O)[O-])o1
inhibition (NR3C1; ligand displacement, radioligand; 10 µM): 19%

CCCNc1nc2ccccc2n1Cc1ccc(Cl)cc1
inhibition (Alpha-2C adrenergic receptor (ADRA2C, Homo sapiens, UniProt P18825); ligand displacement; 10 µM): 84.8%

CNc1cc(Oc2cc(C(=O)Nc3cc(N4CCN(C)CC4)cc(C(F)(F)F)c3)ccc2C)ncn1
inhibition (Serine/threonine-protein kinase SMG1 (SMG1, Homo sapiens, UniProt Q96Q15); target engagement in cells, inhibitor, chemoproteomics; Huh-7; 1 µM): -15.7%

COc1cc(Cl)c(C(=O)N[C@@H](CN[C@H]2CC[C@@H](N)CC2)Cc2ccc(C#N)cc2)cc1-c1ccc(CN[C@H](C)c2ccc(C)cc2)o1
inhibition (P2Y purinoceptor 2 (P2RY2, Homo sapiens, UniProt P41231); calcium signal, antagonist; 10 µM): -25%

O=C(CSc1nc2nccnc2c(=O)n1CCc1ccccc1)Nc1ccccc1
inhibition (PIK3C3; enzyme activity, inhibitor; 10 µM): < 20%

O=c1c(O[C@@H]2O[C@@H](CO)[C@H](O)[C@H]2O)c(-c2ccc(O)c(O)c2)oc2cc(O)cc(O)c12
inhibition (Si; enzyme activity, inhibitor; 50 µg/mL): 31.5%

Cc1ccc(Nc2nccc(N(C)c3ccc4c(C)n(C)nc4c3)n2)cc1S(N)(=O)=O
inhibition (Abl2; enzyme activity, inhibitor; 0.3 µM): 38%

O=C(c1ccc(F)cc1)N(Cc1ccccc1)C1CCCCC1
inhibition (NR3C1; cell-free assay; 10 µM): 9%

O=c1c(O[C@@H]2O[C@H](CO)[C@@H](O)[C@H](O)[C@H]2O)c(-c2ccc(O)c(O)c2)oc2cc(O)cc(O)c12
inhibition (Si; enzyme activity, inhibitor; 25 µg/mL): 21.4%

CCN(Cc1ccccc1C(F)(F)F)C(=O)C1CCN(S(=O)(=O)c2ccc3[nH]ncc3c2)CC1
inhibition (NR3C1; ligand displacement, radioligand; 10 µM): 1%
